# Source: PubChem
# MIN6 prolif-1 = induces beta-cell replication in MIN6 cells; MIN6 cells proliferation, ATPlite luminescence, 48 h; cells starved in 0.2% serum; 100% = growth in 10% serum; proliferation, % at 10 µM; 330,000 compounds, 0.29% hits; AID 2380;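 active = compounds whose signal lies at least 3.5 SD above the mean of all wells on their plate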
# iPSC survival up = hiPSC single-cell survival enhancement; ATPlite luminescence; 100% = ROCK inhibitor wells, 0% = DMSO; 360,000 compounds, 0.044% hits; AID 602274; survival enhancement, % at 20 µM; in the data active = survival enhancement above about 18%;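 note: cells exposed to compounds for 16 hours before the ATP read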
# H9c2 protect = myocardial damage modulation in H9c2 cells. protection from H2O2 cell death, % at 20 µM. 360,000 compounds, 0.63% hits. AID 588492. H9c2 cardiomyocytes, H2O2 injury protection, ATPLite, 2 h;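 active = compounds giving at least 50% protection of heart cells from peroxide-induced death in the single-dose screen, raw or plate-pattern-corrected value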
# UCH37 DUB inh = blocks the human deubiquitinase UCH37. Q9Y5K5. purified proteasome/UCH37, Ub-AMC cleavage fluorescence. inhibition, % (test concentration not listed). 330,000 compounds, 0.33% hits;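 active = mean inhibition over replicate wells above about 20%, limit read from the data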
# Target sequence (Q9Y5K5 whole entry, looked up): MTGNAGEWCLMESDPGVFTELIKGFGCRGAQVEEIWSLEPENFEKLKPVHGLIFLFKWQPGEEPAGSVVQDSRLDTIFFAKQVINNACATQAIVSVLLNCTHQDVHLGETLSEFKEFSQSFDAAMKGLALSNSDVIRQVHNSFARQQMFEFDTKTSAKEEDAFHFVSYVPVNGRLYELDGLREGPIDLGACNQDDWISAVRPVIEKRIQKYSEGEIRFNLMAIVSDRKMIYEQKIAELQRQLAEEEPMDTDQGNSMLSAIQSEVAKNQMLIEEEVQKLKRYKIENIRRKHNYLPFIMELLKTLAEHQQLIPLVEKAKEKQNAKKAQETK
#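 Assay system: Proteasome-bound UCH37. Buffer or medium: pH 7.4 Tris-HCl (50 mM) with ovalbumin, ATP-MgCl2, DTT. Incubation: 30 min preincubation with enzyme, 25 min cleavage at room temperature. Measured by: fluorescence, ex 355 nm, em 460 nm. Read-out basis: percent inhibition. Control set: wells without proteasome as full block, compound-free enzyme plus substrate as uninhibited.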
# CRFR2-BP ag = CRF-BP/CRF-R2 complex agonism | HEK293 CRF-R2/CRF-BP, calcium dye fluorescence (FLIPR); percent of saturating CRF peptide response | 350,000 compounds, 0.46% hits | activation, % at 13.2 µM | AID 588473;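 active = activation of at least 50%, plus an integration ratio under a set limit after plate pattern correction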
# CRFBP-R2 block = CRF-BP/CRF-R2 complex antagonism | HEK293 CRF-R2/CRF-BP, CRF-induced calcium fluorescence | 350,000 compounds, 0.59% hits | inhibition, % at 11.8 µM;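 active = inhibition of the ligand-induced calcium signal above about 50% at the single tested concentration, limit read from the data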
# MIN6 prolif-2 = confirmation of inducers of beta-cell replication in MIN6 cells; shares compounds with MIN6 prolif-1; MIN6 beta-cell proliferation, ATPlite luminescence, 48 h; cells kept in 0.2% serum; scaled between 0.2% and 10% serum; proliferation increase, % at 50 µM; 920 tested, under 10 active;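 active = proliferation increase above 40% at any of the four tested concentrations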
# Numbers stand for hits; 0 = inactive; - = no result shown. The list is not random: actives were taken first. Their share in the collection is about 2.1%.
SMILES,MIN6 prolif-1,iPSC survival up,H9c2 protect,UCH37 DUB inh,CRFR2-BP ag,CRFBP-R2 block,MIN6 prolif-2
CCN(CC)S(=O)(=O)c1cc(OC)c(Cl)cc1OC,7.8,0,0,0,0,0,0
Cc1ccc(Nc2nc(NCC3CCCO3)nc(N)c2[N+](=O)[O-])cc1C (stereo not drawn),0.0,0,0,0,0,0,0
Cc1ccsc1C(=O)N1CCc2ccccc2C1,0,0,0,0,0,0,-
CC(C)Sc1nc2c(cnn2-c2ccc(Cl)cc2)c(=O)[nH]1,10.8,0,0,0,0,0,0
CCOc1ccc(-n2cnnn2)cc1S(=O)(=O)Nc1c(C)cccc1C,6.1,0,0,0,0,0,0
CCCCNC(=S)NNC(=O)c1csc(C)c1CC,0.0,0,0,0,0,0,0
O=c1[nH]c(-[n+]2ccccc2)c(C=NNC([S-])=Nc2ccccc2)s1,-,-,-,0,-,-,-
C=CCNC(=S)NN=Cc1ccc(-c2ccc(OC)cc2)o1,-,-,-,0,-,-,-
Cc1cccc(S(=O)(=O)Nc2nc3ccccc3nc2Nc2cccc(C(=O)O)c2)c1,6.6,0,0,0,0,0,0
OC(c1ccc(Cl)cc1)c1nccc2ccccc12 (stereo not drawn),5.5,0,0,0,0,0,0
CCOc1ccc(S(=O)(=O)N(CC)CC)cc1NC(=O)CSCc1c(C)noc1C,11,0,0,-,0,0,0
COC(=O)c1ccc(C(=O)OC)nc1,0,0,0,0,0,0,-
CCN1C(=O)/C(=C\N(C)C)NC1=S,0,0,0,0,0,0,-
CC(=NNC(=O)c1ccncc1)c1cccc(NC(=O)c2ccc(Cl)s2)c1,-,-,-,0,-,-,-
CC(=NNC(=O)c1ccccc1O)c1cccc(NC(=O)c2ccccc2)c1,-,-,-,0,-,-,-
COc1ccc(Cn2c(=O)c3[nH]cnc3n(-c3ccccc3C)c2=O)cc1,10.1,0,0,0,0,0,0
Cc1ccc(CNc2oc(-c3ccco3)nc2C#N)cc1,0.0,0,0,0,0,0,0
COc1cc(/C=C/c2c([N+](=O)[O-])c(=O)n(C)c(=O)n2C)cc(OC)c1OC,0,0,0,0,0,0,-
Cc1cc(C)nc(NC(=NCCc2c[nH]c3ccccc23)NC(=O)c2ccco2)n1,12.0,0,0,0,0,0,0
Nc1nc(Nc2ccc(Cl)cc2)nc(NCCO)c1[N+](=O)[O-],14.8,0,0,-,0,0,0
COc1ccc(CN2CCN(CC3CC3)CC2CCO)cc1C (stereo not drawn),0,0,0,0,0,0,-
Cn1cc(C=NO)nc2c(=O)n(-c3ccccc3)c(=O)nc1-2,-,-,-,0,-,-,-
CCC(C(=O)NN=Cc1cccnc1)c1ccccc1 (stereo not drawn),-,-,-,0,-,-,-
COc1ccc(/C=C2\SC(=S)N(CC(=O)Nc3nnc(C)s3)C2=O)cc1,0,0,0,-,0,0,-
C=CCOc1ccc(-c2nc3c(c(=O)[nH]c(=O)n3CCC)n2CCCC)cc1,0.0,0,0,0,0,0,0
SMILES,MIN6 prolif-1,iPSC survival up,H9c2 protect,UCH37 DUB inh,CRFR2-BP ag,CRFBP-R2 block,MIN6 prolif-2
Cc1nc(N)c(C#N)c(-c2ccccc2)c1C,5.9,0,0,0,0,0,0
O=C(Nc1cccc(Cl)c1)Nc1ccnc(-c2cccnc2)n1,11.1,0,0,0,0,0,0
COc1ccccc1C(=O)NNC(=O)c1csc(N2CCOCC2)n1,0,0,0,0,0,0,-
CC(C)n1c(N2CCN(C(=O)NCc3ccccc3)CC2)nc2ccccc21,8.4,0,0,0,0,0,0
Oc1ccc(CNc2ccccc2F)c2cccnc12,0,0,0,0,0,0,-
COC(=O)c1ccc(C2/C(=C(\O)c3cccc(OC)c3)C(=O)C(=O)N2CCCN2CCOCC2)cc1 (stereo not drawn),0,0,0,0,0,0,-
COc1ccc(C(C(=O)NCc2ccccc2)N(Cc2ccco2)C(=O)c2snc(C(N)=O)c2N)cc1OC (stereo not drawn),0,0,0,0,0,0,-
Cc1cc(=O)[nH]c(N=C(N)Nc2ccc(Oc3ccccc3)cc2)n1,-,-,-,0,-,-,-
Nc1nc(O)c(N=Nc2ccc(S(N)(=O)=O)cc2)c(=O)[nH]1,0,-,-,0,0,0,-
CC(O)CNc1cc(N)c([N+](=O)[O-])cc1[N+](=O)[O-] (stereo not drawn),0.0,0,0,0,0,0,0
COc1ccc(C(=O)NN=C(C)c2cccc(NC(=O)c3ccc(F)cc3)c2)c(OC)c1,-,-,-,0,-,-,-
O=C(CCC(=O)Nc1ccccc1)NN=Cc1ccco1,-,-,-,0,-,-,-
Cc1cc(NC(=O)c2c(-c3c(Cl)cccc3Cl)noc2C)n(C)n1,6.8,0,0,0,0,0,0
Cc1ccc2occ(C=NNC(=O)c3ccccc3O)c(=O)c2c1,-,-,-,0,-,-,-
CSc1cccc(NC(=O)CNC(=O)C2CCCCC2)c1,11,0,0,0,0,0,0
Cc1cc(C)nc(NN=C2CCCC/C2=C\c2ccccc2)n1,-,-,-,0,-,-,-
COc1ccc(COC(=O)C2=C(C)NC(=O)NC2c2ccc(OC)c(OC)c2)cc1 (stereo not drawn),6.2,0,0,0,0,0,0
COc1ccc(/C=N/NC(=O)c2cnccn2)cc1O,0.0,0,0,-,0,0,0
C=CCOc1c(Br)cc(C=NNC(=O)Cc2ccc(C(F)(F)F)cc2[N+](=O)[O-])cc1OC,-,-,-,0,-,-,-
O=C(Nc1ccccc1Br)c1cccc2ccccc12,8.7,0,0,0,0,0,0
COc1cc(Cl)c(C)cc1NC(=O)c1ccccc1NC(=O)CN1CCN(c2ccccn2)CC1,-,0,0,0,0,0,-
Cc1c(NC(=O)C(=O)NN=Cc2cccs2)c(=O)n(-c2ccccc2)n1C,-,-,-,0,-,-,-
COc1ccc(OC)c(C2=Nn3c(nnc3C3CCCCC3)SC2)c1,9.3,0,0,0,0,0,0
CC(O)(CS(=O)(=O)Cc1ccccc1)c1ccccc1 (stereo not drawn),0,0,0,0,0,0,-
CCOC(=O)C1CCN(C(=O)c2cc3c(-c4ccc(OC)c(OC)c4)nn(C)c3s2)CC1,12.2,0,0,0,0,0,0
SMILES,MIN6 prolif-1,iPSC survival up,H9c2 protect,UCH37 DUB inh,CRFR2-BP ag,CRFBP-R2 block,MIN6 prolif-2
CC(=O)Nc1ccc(S(=O)(=O)N2CCC(C(=O)O)(c3ccccc3)CC2)cc1,0,0,0,0,0,0,-
C/C(=N\NS(=O)(=O)c1ccc(C)cc1)c1cc2ccccc2oc1=O,8.4,0,0,-,0,0,0
O=C(O)c1cc(-c2ccc(C=NN3C(=O)C4C5C=CC(CC5)C4C3=O)o2)ccc1Cl (stereo not drawn),-,-,-,0,-,-,-
COC(=O)C1=C(C)N(Cc2ccc(OC)cc2)C(=O)C1,0,0,0,0,0,0,-
COc1ccc(C(=O)COC(=O)c2cc([N+](=O)[O-])ccc2N2CCOCC2)c(OC)c1,12.3,0,0,-,0,0,0
COC(=O)c1sccc1NC(=O)c1ccc(OC)cc1OC,7.8,0,0,0,0,0,0
